ChEMBL document CHEMBL1799973, “Design, synthesis, and cytotoxic evaluation of acyl derivatives of 3-aminonaphtho[2,3-b]thiophene-4,9-dione, a quinone-based system” (J Med Chem, 2011)
Active and inactive are the calls of the source. No cut-off for these calls is given here.

Tests used:
[1] = system: U-937; experiment: Antitumor activity against human U937 cells after 24 to 48 hrs by MTT assay; format: functional, cell-based
In short: (§1)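 MTT read-out. Cells grown at 37 °C in DMEM with 10 mM glucose, 10% fetal calf serum, penicillin/streptomycin and 2 mmol/L glutamine. Seeded at 10^5 cells per well and left 24 h to attach, then compound added over a range of concentrations and cells grown 24 or 48 h. MTT at 1 mg/mL for 2 h at 37 °C in the dark, formazan dissolved in DMSO, OD read at 550 nm. Values are % of vehicle control (0.5% DMSO); IC50 by linear and polynomial regression; triplicate.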

[2] = system: SW-620; experiment: Antitumor activity against human SW620 cells after 24 to 48 hrs by MTT assay; format: functional, cell-based; in short: as §1
[3] = Antitumor activity against human MDA231 cells after 24 to 48 hrs by MTT assay; format: functional, cell-based; conditions: MDA-MB-231; in short: as §1
[4] = organism: Homo sapiens; experiment: Inhibition of human topoisomerase 2-mediated relaxation of supercoiled pBR322 DNA relaxation at 0.04 to 0.92 uM after 6 mins by agarose gel electrophoresis
[5] = system: COLO 205; experiment: Antitumor activity against human COLO205 cells after 24 to 48 hrs by MTT assay; format: functional, cell-based; in short: as §1
[6] = system: SNB-19; experiment: Antitumor activity against human SNB19 cells after 24 to 48 hrs by MTT assay; format: functional, cell-based; in short: as §1
[7] = system: SF-295; experiment: Antitumor activity against human SF295 cells after 24 to 48 hrs by MTT assay; format: functional, cell-based; in short: as §1
[8] = system: Caco-2; experiment: Antitumor activity against human differentiated Caco2 cells after 24 to 48 hrs by MTT assay; format: cell-based; in short: as §1
[9] = system: SK-MEL-28; experiment: Antitumor activity against human SK-MEL-28 cells after 24 to 48 hrs by MTT assay; format: functional, cell-based; in short: as §1
[10] = system: HT-29; experiment: Antitumor activity against human HT-29 cells after 24 to 48 hrs by MTT assay; format: functional, cell-based; in short: as §1
[11] = system: Caco-2; experiment: Antitumor activity against human undifferentiated Caco2 cells after 24 to 48 hrs by MTT assay; format: functional, cell-based; in short: as §1
[12] = organism: Homo sapiens; experiment: Inhibition of human topoisomerase 2-mediated relaxation of supercoiled pBR322 DNA relaxation at 10 uM after 6 mins by agarose gel electrophoresis
In short: (§2)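 Compound at 5 or 10 μM. Run 6 min at 37 °C and stopped with EDTA/SDS/glycerol dye. Products run on 1% agarose in 0.5× TBE at 4 V/cm for 1 h, stained with ethidium bromide, bands quantified.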

[13] = system: H9c2; experiment: Cardiotoxicity in rat H9c2 cells at 1 uM measured up to 120 hrs by MTT assay; format: toxicity, cell-based; conditions: h9c2, 120 h
In short: (§3)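 Rat H9C2 cardiomyoblasts, passages 4–10, grown at 37 °C in DMEM with FBS, glutamine and penicillin/streptomycin. Plated at 2000 cells/well in quadruplicate and given compound at 1 μM for the indicated times. MTT reagent added for 2 h in the incubator, then absorbance read at 570 nm. Data are mean ± SD.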

[14] = organism: Homo sapiens; experiment: Inhibition of human topoisomerase 2-mediated relaxation of supercoiled pBR322 DNA relaxation at 5 uM after 6 mins by agarose gel electrophoresis; in short: as §2
[15] = system: MDA-MB-435; experiment: Antitumor activity against human MDA-MB-435 cells after 24 to 48 hrs by MTT assay; format: functional, cell-based
In short: as §1, with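 “nm.” for “nm. Values are % of vehicle control (0.5% DMSO); IC50 by linear and polynomial regression; triplicate.”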

[16] = Antitumor activity against human IGROV cells after 24 to 48 hrs by MTT assay; format: functional, cell-based
In short: as §1, with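 “nm.” for “nm. Values are % of vehicle control (0.5% DMSO); IC50 by linear and polynomial regression; triplicate.”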

[17] = system: Nucleic Acid; experiment: Binding affinity to DNA assessed as binding mode index by measuring aliphatic signals by DF-STD spectrophotometric analysis; format: nucleic-acid assay
In short: (§4)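 DF-STD NMR on poly(dG-dC)·poly(dG-dC) in H2O/D2O 9:1 with 100 mM phosphate-buffered saline, pH 7.1. Ligand 1.0 mM; DNA 50 μM as phosphate (20:1 ligand excess). Saturation is centred on the aromatic or low-field aliphatic region for 2 s, with a reference off-resonance at δ −16 ppm and 512 scans. The binding mode index is the relative response of ligand protons to base versus sugar/backbone saturation.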

[18] = system: Nucleic Acid; experiment: Binding affinity to DNA assessed as binding mode index by measuring aromatic signals by DF-STD spectrophotometric analysis; format: nucleic-acid assay; in short: as §4
[19] = system: MCF7; experiment: Drug uptake in human MCF7 cells assessed as nuclear localization at 50 nM after 30 mins by confocal microscopic analysis; format: ADME, cell-based; conditions: mcf7, 0.5 h, 0.05 µM
In short: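 Imaging in MCF-7 cells by confocal microscopy with 50 nM labeled compound. Cells fixed in paraformaldehyde for 30 min at 4 °C, permeabilized with Triton X-100 for 30 min at 4 °C, and nuclei stained with Hoechst 33342. Images taken with a 63× oil objective.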

[20] = system: MCF7; experiment: Cytotoxicity against human MCF7 cells; format: functional, cell-based; in short: as §1
[21] = system: Caco-2; experiment: Cell cycle arrest in human Caco2 cells assessed as accumulation at G1 phase at 1 uM after 48 hrs by propidium iodide staining based flow cytometric analysis (reference value: 42%); format: functional
[22] = system: Caco-2; experiment: […] of cell differentiation in human Caco2 cells assessed as increase in ALP activity at 1 uM after 48 hrs; format: functional; set-up: scale not given: the % may be the effect or the level left
In short: (§5)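 Caco-2 cells cultured 48 h with 0, 1, 5 or 10 μM compound. Attached and floating cells washed and lysed in 0.25% sodium deoxycholate. ALP activity measured with a diagnostic ALP reagent and protein by Bradford microassay. Activity expressed as units per mg protein, as a differentiation marker.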

[23] = system: Nucleic Acid; experiment: Binding affinity to poly(dG-dC).poly(dG-dC) DNA assessed as compound/DNA complex formation at 1 mM by STD NMR spectrophotometric analysis; format: nucleic-acid assay
In short: (§6)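 Ligand at 1.0 mM with poly(dG-dC)·poly(dG-dC) at 50 μM (as phosphate groups), a 20:1 ligand excess, in H2O/D2O 9:1 with 100 mM phosphate-buffered saline, pH 7.1. Water suppressed by DPFGSE. STD effects taken relative to a reference spectrum with off-resonance saturation at δ −16 ppm, 2 s saturation, typically 512 scans. WaterLOGSY spectra recorded with and without DNA.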

[24] = system: Nucleic Acid; experiment: Binding affinity to poly(dG-dC).poly(dG-dC) DNA assessed as compound/DNA complex formation at 1 mM by WaterLOGSY NMR spectrophotometric analysis; format: nucleic-acid assay; in short: as §6
[25] = organism: Homo sapiens; experiment: Inhibition of human topoisomerase 2-mediated relaxation of supercoiled pBR322 DNA relaxation after 6 mins by agarose gel electrophoresis
[26] = system: Caco-2; experiment: […] of cell differentiation in human Caco2 cells assessed as increase in ALP activity at 5 uM after 48 hrs; format: functional; set-up: scale not given: the % may be the effect or the level left; in short: as §5
[27] = system: Caco-2; experiment: Increase in Hsp27 protein expression in human Caco2 cells after 48 hrs by Western blot analysis; format: functional, cell-based
In short: (§7)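 Caco-2 cells treated for 48 h (1 or 5 μM for Hsp27; 1 μM for cyclin A). Lysed in ice-cold 50 mM Tris, 150 mM NaCl, 10 mM EDTA, 1% Triton with protease inhibitors. Equal protein run on 8–12% SDS-PAGE and transferred to nitrocellulose. Primary antibody overnight in TBS/Tween/1% milk, then HRP secondary; bands detected by ECL.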

[28] = system: Caco-2; experiment: Cell cycle arrest in human Caco2 cells assessed as accumulation at S phase at 1 uM after 48 hrs by propidium iodide staining based flow cytometric analysis (reference value: 36%); format: functional
[29] = system: Caco-2; experiment: Cell cycle arrest in human Caco2 cells assessed as accumulation at G2/M phase at 1 uM after 48 hrs by propidium iodide staining based flow cytometric analysis (reference value: 21%); format: functional
[30] = system: Caco-2; experiment: Induction of cyclin A expression in human Caco2 cells at 1 uM after 48 hrs by Western blot analysis; format: functional; in short: as §7
[31] = Cardiotoxicity in rat H9c2 cells assessed as cell viability at 1 uM up to 120 hrs by MTT assay; format: toxicity, cell-based; conditions: read-out: Activity; in short: as §3
[32] = system: Caco-2; experiment: Selectivity index, ratio IC50 for undifferentiated human Caco2 cells to IC50 for differentiated human Caco2 cells; format: functional
In short: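 Ratio of MTT IC50 in undifferentiated to differentiated Caco-2 cells. MTT conditions: 24 or 48 h exposure, formazan dissolved in DMSO, read at 550 nm, IC50 by regression, triplicate.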

Compound NCC(=O)Nc1csc2c1C(=O)c1ccccc1C2=O has an IC50 [1] of 7 µM, an IC50 [2] of 2.3 µM and an IC50 [3] of 6.2 µM.

For COc1cccc2c1C(=O)c1c(O)c3c(c(O)c1C2=O)C[C@@](O)(C(=O)CO)C[C@@H]3O[C@H]1C[C@H](N)[C@H](O)[C@H](C)O1 [DOXORUBICIN], the inhibition [4] was “Active”, the IC50 [5] was 1.5 µM and the IC50 [6] was 0.8 µM. It also gave an IC50 [1] of 0.93 µM, an IC50 [7] of 4.4 µM and an IC50 [2] of 0.12 µM. For the same compound, the IC50 [8] was 0.6 µM, the IC50 [3] was 1.13 µM and the IC50 [9] was 0.6 µM. For the same compound, the IC50 [10] was 1.1 µM, the IC50 [11] was 6.7 µM and the inhibition [12] was “Active”. The Activity [13] was “Toxic” and the inhibition [14] was “Active”.

Work on O=C(CO)Nc1csc2c1C(=O)c1ccccc1C2=O yielded an IC50 [1] of 15.1 µM, an IC50 [2] of 18.5 µM and an IC50 [3] of 10.1 µM.

In the case of C[C@H](N)C(=O)Nc1csc2c1C(=O)c1ccccc1C2=O, the IC50 [1] is reported as 9.1 µM, the IC50 [2] is reported as 12.4 µM and the IC50 [3] is reported as > 40 µM.

O=C(CN1CCOCC1)Nc1csc2c1C(=O)c1ccccc1C2=O showed an IC50 [1] of 4.3 µM, an IC50 [2] of 10.8 µM and an IC50 [3] of 7.1 µM.

CN(C)CCNCCC(=O)Nc1csc2c1C(=O)c1ccccc1C2=O.Cl.Cl showed an IC50 [15] of 0.5 µM, an IC50 [5] of 1.1 µM and an IC50 [6] of 0.9 µM. For the same compound, the IC50 [1] was 1.3 µM, the IC50 [16] was 2 µM and the IC50 [7] was 0.6 µM. It also gave an Activity [17] of 0.9, an IC50 [2] of 0.6 µM and an Activity [18] of 1.01. For the same compound, the Drug uptake [19] was “Active”, the IC50 [20] was 0.6 µM and the IC50 [8] was 3.8 µM. It also gave an IC50 [3] of 2 µM, an IC50 [9] of 0.3 µM and an Activity [21] of 20%. The Activity [22] was 35%, the Activity [23] was “Active” and the IC50 [10] was 0.5 µM. The Activity [24] was “Active”, the inhibition [25] was “Dose-dependent effect” and the Activity [26] was >180%. The IC50 [11] was 0.8 µM, the Activity [27] was “Dose-dependent effect” and the Activity [28] was 53%. The Activity [29] was 26%, the Activity [30] was 43% and the viability at 120 h, 1 µM [31] was 76%. The “Ratio IC50” value [32] was 0.21.

O=C1c2ccccc2C(=O)c2c(NC(=O)[C@@H]3CCCN3)csc21 showed an IC50 [1] of 0.9 µM, an IC50 [2] of 5.4 µM and an IC50 [3] of 6.7 µM.

With N[C@@H](Cc1ccccc1)C(=O)Nc1csc2c1C(=O)c1ccccc1C2=O.O=C(O)C(F)(F)F the IC50 [1] was > 40 µM, the IC50 [2] was 30.5 µM and the IC50 [3] was > 40 µM. The Activity [21] was 37%, the Activity [23] was “inactive” and the Activity [24] was “inactive”. The inhibition [12] was “inactive”, the Activity [28] was 44% and the Activity [29] was 18%. For the same compound, the inhibition [14] was “inactive” and the Activity [30] was “inactive”.

Work on CCCNC(=O)Nc1csc2c1C(=O)c1ccccc1C2=O yielded an IC50 [1] of 10.1 µM, an IC50 [2] of 6.5 µM and an IC50 [3] of 9.5 µM.

Compound O=C(CS)Nc1csc2c1C(=O)c1ccccc1C2=O has an IC50 [1] of 30.1 µM, an IC50 [2] of 20.9 µM and an IC50 [3] of 13.6 µM.
